Test results published in ChEMBL document CHEMBL2413016, “Synthesis and in vivo evaluation of [(18)F]2-(4-(4-(2-(2-fluoroethoxy)phenyl)piperazin-1-yl)butyl)-4-methyl-1,2,4-triazine-3,5(2H,4H)-dione ([(18)F]FECUMI-101) as an imaging probe for 5-HT1A receptor agonist in nonhuman primates” (Bioorg Med Chem, 2013).

Columns and labels:
[1] = Tmax in baboon insula cortex at 111 +/- 18 MBq, iv by PET analysis; assay type: ADME, organism-based; details: papio anubis, in vivo
Procedure, shortened: (§1)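 Two fasted male baboons were given ketamine (10 mg/kg im) and kept under 1.5–2.0% isoflurane, with core temperature held at 37 °C. Tracer in 10% ethanol/90% saline was given as an iv bolus, and 3-D emission data were acquired for 180 min. Regional time-activity curves came from regions of interest, with right and left regions averaged.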

[2] = Drug uptake in baboon anterior cingulate at 111 +/- 18 MBq, iv by PET analysis in presence of WAY100635; assay type: ADME, organism-based; details: papio anubis, in vivo
Procedure, shortened: (§2)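 Baboon PET run as for baseline: ketamine/isoflurane anesthesia, iv bolus of tracer, 180 min 3-D acquisition, right and left regions averaged. WAY100635 maleate (0.5 mg/kg iv in 12 mL saline) was given at 50–60 min after tracer injection as a chase/blocking challenge.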

[3] = Drug uptake in baboon thalamus at 111 +/- 18 MBq, iv by PET analysis in presence of WAY100635; assay type: ADME, organism-based; details: papio anubis, in vivo; procedure, shortened: as §2
[4] = Drug uptake in baboon temporal cortex at 111 +/- 18 MBq, iv by PET analysis in presence of WAY100635; assay type: ADME, organism-based; details: papio anubis, in vivo; procedure, shortened: as §2
[5] = Drug uptake in baboon insular cortex at 111 +/- 18 MBq, iv by PET analysis in presence of WAY100635; assay type: ADME, organism-based; details: papio anubis, in vivo; procedure, shortened: as §2
[6] = Drug uptake in baboon prefrontal cortex at 111 +/- 18 MBq, iv by PET analysis in presence of WAY100635; assay type: ADME, organism-based; details: papio anubis, in vivo; procedure, shortened: as §2
[7] = Drug uptake in baboon cingulate at 111 +/- 18 MBq, iv by PET analysis in presence of WAY100635; assay type: ADME, organism-based, Cingulate cortex; details: papio anubis, in vivo; procedure, shortened: as §2
[8] = Drug uptake in baboon hippocampus at 111 +/- 18 MBq, iv by PET analysis in presence of WAY100635; assay type: ADME, organism-based; details: papio anubis, in vivo; procedure, shortened: as §2
[9] = Drug uptake in baboon caudate at 111 +/- 18 MBq, iv by PET analysis in presence of WAY100635; assay type: ADME, organism-based; details: papio anubis, in vivo; procedure, shortened: as §2
[10] = Drug uptake in baboon cerebellum at 111 +/- 18 MBq, iv by PET analysis in presence of WAY100635; assay type: ADME, organism-based; details: papio anubis, in vivo; procedure, shortened: as §2
Papio anubis = test: Drug metabolism in baboon at 111 +/- 18 MBq, iv after 2 to 180 mins; assay type: ADME, organism-based; details: in vivo
Procedure, shortened: (§3)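 Radiotracer given as an iv bolus to anesthetized baboons. Arterial blood was drawn at 2, 12, 30, 60, 90, 120, 150 and 180 min and centrifuged at 2000 rpm for 1 min. Plasma was mixed with acetonitrile, vortexed and spun at 14,000 rpm for 4 min. The supernatant was counted, then analysed by reversed-phase HPLC with radioactivity detection. Parent percentage was corrected for background and decay, with a QC standard run at the start and end.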

[11] = Drug uptake in baboon amygdala at 111 +/- 18 MBq, iv by PET analysis in presence of WAY100635; assay type: ADME, organism-based; details: papio anubis, in vivo; procedure, shortened: as §2
Nucleic Acid [12] = test: Ratio of drug level in temporal cortex to cerebellum in baboon at 111 +/- 18 MBq, iv after 175 mins by PET analysis; assay type: ADME, organism-based; details: papio anubis, in vivo
Nucleic Acid [13] = test: Ratio of drug level in thalamus to cerebellum in baboon at 111 +/- 18 MBq, iv after 175 mins by PET analysis; assay type: ADME, organism-based; details: papio anubis, in vivo
Nucleic Acid [14] = test: Ratio of drug level in dorsal raphe nucleus to cerebellum in baboon at 111 +/- 18 MBq, iv after 175 mins by PET analysis; assay type: ADME, organism-based; details: papio anubis, in vivo
Nucleic Acid [15] = test: Ratio of drug level in amygdala to cerebellum in baboon at 111 +/- 18 MBq, iv after 175 mins by PET analysis; assay type: ADME, organism-based; details: papio anubis, in vivo
Nucleic Acid [16] = test: Ratio of drug level in prefrontal cortex to cerebellum in baboon at 111 +/- 18 MBq, iv after 175 mins by PET analysis; assay type: ADME, organism-based; details: papio anubis, in vivo
Nucleic Acid [17] = test: Ratio of drug level in cingulate cortex to cerebellum in baboon at 111 +/- 18 MBq, iv after 175 mins by PET analysis; assay type: ADME, organism-based; details: papio anubis, in vivo
Nucleic Acid [18] = test: Ratio of drug level in anterior cingulate cortex to cerebellum in baboon at 111 +/- 18 MBq, iv after 175 mins by PET analysis; assay type: ADME, organism-based; details: papio anubis, in vivo
Nucleic Acid [19] = test: Ratio of drug level in insular cortex to cerebellum in baboon at 111 +/- 18 MBq, iv after 175 mins by PET analysis; assay type: ADME, organism-based; details: papio anubis, in vivo
Nucleic Acid [20] = test: Ratio of drug level in hippocampus to cerebellum in baboon at 111 +/- 18 MBq, iv after 175 mins by PET analysis; assay type: ADME, organism-based; details: papio anubis, in vivo
[21] = Tmax in baboon amygdala at 111 +/- 18 MBq, iv by PET analysis; assay type: ADME, organism-based; details: papio anubis, in vivo; procedure, shortened: as §1
[22] = Tmax in baboon striatum at 111 +/- 18 MBq, iv by PET analysis; assay type: ADME, organism-based; details: papio anubis, in vivo
Procedure, shortened: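 Baseline PET in two fasted male baboons on an ECAT EXACT HR+ scanner. Animals were immobilized with ketamine (10 mg/kg im), kept on 1.5–2.0% isoflurane via endotracheal tube, held at 37 °C core temperature, and hydrated with 0.9% NaCl. Radiotracer in 10% ethanol/saline was given as an iv bolus. Emission was recorded for 180 min in 3-D mode. Region time-activity curves used right/left averaged ROIs.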

[23] = Tmax in baboon cerebellum at 111 +/- 18 MBq, iv by PET analysis; assay type: ADME, organism-based; details: papio anubis, in vivo; procedure, shortened: as §1
[24] = Tmax in baboon cingulate cortex at 111 +/- 18 MBq, iv by PET analysis; assay type: ADME, organism-based; details: papio anubis, in vivo; procedure, shortened: as §1
[25] = Tmax in baboon prefrontal cortex at 111 +/- 18 MBq, iv by PET analysis; assay type: ADME, organism-based; details: papio anubis, in vivo; procedure, shortened: as §1
[26] = Tmax in baboon hippocampus at 111 +/- 18 MBq, iv by PET analysis; assay type: ADME, organism-based; details: papio anubis, in vivo; procedure, shortened: as §1
[27] = Metabolic stability of the compound in baboon plasma assessed as unmetabolized parent fraction after 180 mins by HPLC analysis; assay type: ADME, cell-free; details: papio anubis, read-out: Stability; procedure, shortened: as §3
[28] = Metabolic stability of the compound in baboon plasma assessed as unmetabolized parent fraction after 150 mins by HPLC analysis; assay type: ADME, cell-free; details: papio anubis, read-out: Stability; procedure, shortened: as §3
[29] = Metabolic stability of the compound in baboon plasma assessed as unmetabolized parent fraction after 120 mins by HPLC analysis; assay type: ADME, cell-free; details: papio anubis, read-out: Stability; procedure, shortened: as §3
[30] = Metabolic stability of the compound in baboon plasma assessed as unmetabolized parent fraction after 90 mins by HPLC analysis; assay type: ADME, cell-free; details: papio anubis, read-out: Stability; procedure, shortened: as §3
[31] = Metabolic stability of the compound in baboon plasma assessed as unmetabolized parent fraction after 60 mins by HPLC analysis; assay type: ADME, cell-free; details: papio anubis, read-out: Stability; procedure, shortened: as §3
[32] = Metabolic stability of the compound in baboon plasma assessed as unmetabolized parent fraction after 30 mins by HPLC analysis; assay type: ADME, cell-free; details: papio anubis, read-out: Stability; procedure, shortened: as §3
[33] = Metabolic stability of the compound in baboon plasma assessed as unmetabolized parent fraction after 12 mins by HPLC analysis; assay type: ADME, cell-free; details: papio anubis, read-out: Stability; procedure, shortened: as §3
[34] = Metabolic stability of the compound in baboon plasma assessed as unmetabolized parent fraction after 2 mins by HPLC analysis; assay type: ADME, cell-free; details: papio anubis, read-out: Stability; procedure, shortened: as §3
Plasma = test: Binding to human plasma proteins
[35] = Binding to baboon plasma proteins; details: papio anubis

What does the source list for Cn1c(=O)cnn(CCCCN2CCN(c3ccccc3OCC[18F])CC2)c1=O?
Tmax [1]: 3 min; Drug uptake [2]: Active; Drug uptake [3]: Active; Drug uptake [4]: Active; Drug uptake [5]: Active; Drug uptake [6]: Active; Drug uptake [7]: Active; Drug uptake [8]: Active; Drug uptake [9]: Active; Drug uptake [10]: Active; Drug metabolism (Papio anubis): Active; Drug uptake [11]: Active; Ratio (Nucleic Acid [12]): 2; Ratio (Nucleic Acid [13]): 2; Ratio (Nucleic Acid [14]): 1.75; Ratio (Nucleic Acid [15]): 2.4; Ratio (Nucleic Acid [16]): 1.8; Ratio (Nucleic Acid [17]): 1.8; Ratio (Nucleic Acid [18]): 2.5; Ratio (Nucleic Acid [19]): 2.3; Ratio (Nucleic Acid [20]): 4; Tmax [21]: 3 min; Tmax [22]: 3 min; Tmax [23]: 3 min; Tmax [24]: 3 min; Tmax [25]: 3 min; Tmax [26]: 3 min; remaining at 3 h [27]: 18%; remaining at 2.5 h [28]: 21.5%; remaining at 2 h [29]: 23.5%; remaining at 1.5 h [30]: 32.5%; remaining at 1 h [31]: 37%; remaining at 0.5 h [32]: 51%; remaining at 0.2 h [33]: 74%; remaining at 2 min [34]: 98%; plasma protein binding (Plasma): 11.5%; plasma protein binding [35]: 35%
